In ChEMBL document CHEMBL1806391, “Synthesis and biological evaluation of novel 5-alkyl-2-arylthio-6-((3,4-dihydroquinolin-1(2H)-yl)methyl)pyrimidin-4(3H)-ones as potent non-nucleoside HIV-1 reverse transcriptase inhibitors” (Bioorg Med Chem, 2011):
Activity calls are given as the source filed them. The rule behind the calls is not given here.

How the values were obtained:
[1] = tested on: Human immunodeficiency virus 1; test: Antiviral activity against wild type Human immunodeficiency virus 1 3B infected in human MT4 cells assessed as protection against virus-induced cytotoxicity after 5 days by MTT assay; assay type: functional, organism-based; settings: MT4, 120 h
Outline: (§1)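 MT-4 cells, spun 5 min at 1000 rpm, were resuspended at 6 × 10⁵ cells/mL and infected with HIV-1 IIIB or HIV-2 ROD. Compounds were added at the start in serial fivefold dilutions, in triplicate wells. Viability was read by MTT reduction at 540 and 690 nm five days post-infection. EC₅₀ is the concentration giving 50% protection from viral cytopathic effect, using the median OD of three wells.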

[2] = Selectivity index, ratio of CC50 for human MT4 cells to EC50 for wild type Human immunodeficieny virus 1 3B infected in human MT4 cells; assay type: toxicity, cell-based; settings: read-out: Ratio CC50/EC50
Outline: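 SI is CC₅₀ in mock-infected MT-4 cells divided by EC₅₀ against HIV-1 IIIB, both from 5-day MTT assays in triplicate wells.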

[3] = Cytotoxic activity against human MT4 cells assessed as viability of mock-infected cells after 5 days by MTT assay; assay type: cell-based
Outline: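 Mock-infected, exponentially growing MT-4 cells (6 × 10⁵ cells/mL) were exposed to serial fivefold compound dilutions in triplicate wells. After 5 days, viability was read by MTT formazan absorbance at 540 and 690 nm. CC₅₀ is the concentration that lowered OD540 of the mock-infected control by 50%, using the median OD of three wells.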

[4] = tested on: Human immunodeficiency virus 2; test: Antiviral activity against Human immunodeficiency virus 2 ROD infected in human MT4 cells assessed as inhibition of viral replication; assay type: functional, organism-based; settings: ISOLATE ROD; outline: as §1
[5] = target: Human immunodeficiency virus type 1 reverse transcriptase (Human immunodeficiency virus 1, UniProt Q72547); test: Inhibition of HIV1 wild type RT using poly(rA)/oligo(dT)15 homopolymer template after 1 hrs by ELISA
Outline: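 Wild-type HIV-1 RT was run on a poly(rA)/oligo(dT)₁₅ template, with oligo(dT) immobilized on plates and biotin-dUTP incorporated, 1 h at 37 °C. After Tris-HCl pH 7.5 washes, incorporated biotin was detected colorimetrically by streptavidin–alkaline phosphatase with PNPP (1 mg/mL, pH 9.5), 30 min at 37 °C, stopped with 0.5 M NaOH.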

[6] = tested on: Human immunodeficiency virus 2; test: Antiviral activity against wild type Human immunodeficiency virus 2 ROD infected in human MT4 cells assessed as protection against virus-induced cytotoxicity after 5 days by MTT assay; assay type: functional, organism-based; settings: Human immunodeficiency virus 2, ISOLATE ROD, MT4, 120 h; outline: as §1

Row | Structure (SMILES) | EC50 [1] | selectivity ratio [2] | CC50 at 120 h [3] | inhibition [4] | IC50 [5] | EC50 [6]
1 | CCc1c(CN2CCCc3ccccc32)nc(SCC(=O)c2ccccc2)[nH]c1=O | 0.24 µM | 1220 | 298 µM | inactive | 30.7 µM | > 298 µM
2 | CCc1c(CN2CCCc3ccccc32)nc(SCC(=O)c2ccc(Cl)cc2)[nH]c1=O | 1.01 µM | 249 | 275 µM | inactive |  | > 275 µM
3 | COc1ccc(C(=O)CSc2nc(CN3CCCc4ccccc43)cc(=O)[nH]2)cc1 | 24 µM | 7 | 160 µM | inactive |  | > 160 µM
